From ChEMBL document CHEMBL1155099, “Natural products in parallel synthesis: triazole libraries of nonactic acid” (2008)
Calls of active or inactive are those of the source.

Legend:
Format in all cases: functional, organism-based
[1] = test system: Bacillus anthracis; experiment: Antibacterial activity against Bacillus anthracis at 1mM by almar blue dye reduction assay
[2] = test system: Bacillus cereus; experiment: Antibacterial activity against Bacillus cereus at 1 mM by almar blue dye reduction assay
Procedure, shortened: (§1)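 Single-point primary screen at 1 mM using Alamar Blue dye reduction as the growth read-out.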

[3] = test system: Bacillus subtilis; experiment: Antibacterial activity against Bacillus subtilis at 1 mM by almar blue dye reduction assay; procedure, shortened: as §1
[4] = test system: Staphylococcus aureus; experiment: Antibacterial activity against Staphylococcus aureus at 1 mM by almar blue dye reduction assay; procedure, shortened: as §1
[5] = test system: Escherichia coli; experiment: Antibacterial activity against Escherichia coli at 1 mM by almar blue dye reduction assay; procedure, shortened: as §1
[6] = test system: Pseudomonas aeruginosa; experiment: Antibacterial activity against Pseudomonas aeruginosa at 1 mM by almar blue dye reduction assay; procedure, shortened: as §1
[7] = test system: Candida albicans; experiment: Antifungal activity against Candida albicans at 1 mM by almar blue dye reduction assay; procedure, shortened: as §1
[8] = test system: Cryptococcus neoformans; experiment: Antifungal activity against Cryptococcus neoformans at 1 mM by almar blue dye reduction assay; procedure, shortened: as §1
[9] = test system: Saccharomyces cerevisiae; experiment: Antifungal activity against Saccharomyces cerevisiae at 1 mM by almar blue dye reduction assay; procedure, shortened: as §1

Measured: Activity

CCCNC(=O)NCC#Cc1cn([C@H](C)CC2CCC([C@@H](C)C(=O)N3CCCC3)O2)nn1 (single isomer, unassigned)
inactive: all assays above

Cc1cccc(NC(=O)NCC#Cc2cn([C@H](C)CC3CCC([C@@H](C)C(=O)N4CCCC4)O3)nn2)c1 (single isomer, unassigned)
inactive: all assays above

C[C@H](CC1CCC([C@@H](C)C(=O)N2CCCC2)O1)n1cc(C#CCCCC#N)nn1 (single isomer, unassigned)
inactive: all assays above

C[C@H](C[C@@H]1CC[C@H]([C@@H](C)C(=O)N2CCN(CC3CCCO3)CC2)O1)n1cc(C#CC2=CCCCC2)nn1 (some centres not stated)
inactive: all assays above

C[C@H](C[C@@H]1CC[C@H]([C@@H](C)C(=O)N2CCCC2)O1)n1cc(C#CCOc2cccc(-c3ccccc3)c2)nn1
inactive: all assays above

CC(C)NC(=O)[C@H](C)[C@H]1CC[C@@H](C[C@@H](C)n2cc(C#CCc3ccccc3)nn2)O1
inactive: all assays above

CCOC(=O)C#Cc1cn([C@H](C)CC2CCC([C@@H](C)C(=O)N(CC)CC)O2)nn1 (single isomer, unassigned)
inactive: all assays above

CCCNC(=O)NCC#Cc1cn([C@H](C)CC2CCC([C@@H](C)C(=O)N3CCN(CC4CCCO4)CC3)O2)nn1 (single isomer, unassigned)
inactive: all assays above

C[C@H](C[C@@H]1CC[C@H]([C@@H](C)C(=O)N(C)Cc2ccccc2)O1)n1cc(C#Cc2ccc(C(F)(F)F)cc2)nn1
inactive: all assays above

C[C@H](C[C@@H]1CC[C@H]([C@@H](C)C(=O)N2CCCC2)O1)n1cc(C#CCN2CCN(c3ccccc3)CC2)nn1
inactive: all assays above

CC(C)CC#Cc1cn([C@H](C)C[C@@H]2CC[C@H]([C@@H](C)C(=O)N3CCCC3)O2)nn1
inactive: all assays above

CCCNC(=O)NCC#Cc1cn([C@H](C)CC2CCC([C@@H](C)C(=O)NC(C)C)O2)nn1 (single isomer, unassigned)
inactive: all assays above

COCCNCC#Cc1cn([C@H](C)C[C@@H]2CC[C@H]([C@@H](C)C(=O)N(C)Cc3ccccc3)O2)nn1
inactive: all assays above

COCC#Cc1cn([C@H](C)C[C@@H]2CC[C@H]([C@@H](C)C(=O)N(C)Cc3ccccc3)O2)nn1
inactive: all assays above

CCN(CC)C(=O)[C@H](C)[C@H]1CC[C@@H](C[C@@H](C)n2cc(C#CCN(C)C)nn2)O1
inactive: all assays above

CCN(CC)C(=O)[C@H](C)C1CCC(C[C@@H](C)n2cc(C#CCNC(=O)OCc3ccccc3)nn2)O1 (single isomer, unassigned)
inactive: all assays above

CCN(CC)C(=O)[C@H](C)[C@H]1CC[C@@H](C[C@@H](C)n2cc(C#CCOc3ccccc3)nn2)O1
inactive: all assays above

CC(C)NC(=O)[C@H](C)[C@H]1CC[C@@H](C[C@@H](C)n2cc(C#CCOc3ccc(C(F)(F)F)cc3)nn2)O1
inactive: all assays above

C[C@H](C[C@@H]1CC[C@H]([C@@H](C)C(=O)N2CCCC2)O1)n1cc(C#CCN2CCC(c3ccccc3)CC2)nn1
inactive: all assays above

CCCCCC#Cc1cn([C@H](C)C[C@@H]2CC[C@H]([C@@H](C)C(=O)NC(C)C)O2)nn1
inactive: all assays above

C[C@H](C[C@@H]1CC[C@H]([C@@H](C)C(=O)N(C)Cc2ccccc2)O1)n1cc(C#Cc2ccc(-c3ccccc3)cc2)nn1
inactive: all assays above

C[C@H](C[C@@H]1CC[C@H]([C@@H](C)C(=O)N2CCN(CC3CCCO3)CC2)O1)n1cc(C#Cc2ccccc2[N+](=O)[O-])nn1 (some centres not stated)
inactive: all assays above

CCN(CC)C(=O)[C@H](C)[C@H]1CC[C@@H](C[C@@H](C)n2cc(C#Cc3ccccc3[N+](=O)[O-])nn2)O1
inactive: all assays above
